In ChEMBL document CHEMBL1149822, “Synthesis, antimicrobial and anti-inflammatory activities of some 1,2,4-triazolo[3,4-b][1,3,4]thiadiazoles and 1,2,4-triazolo[3,4-b][1,3,4]thiadiazines bearing trichlorophenyl moiety” (2008):
Values after ≈ are worked out from the molar mass of the structure shown.

Tests used:
Type in all cases: functional
[1] = test system: Trichophyton mentagrophytes; assay: Antifungal activity against Trichophyton mentagrophytes at […] ug/ml after 3 to 4 days; conditions: read-out: IZ
Staphylococcus aureus [2] = assay: Antibacterial activity against Staphylococcus aureus ATTC 25923 after 16 to 18 hrs by serial plate dilution method
Procedure, shortened: (§1)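 Serial dilutions were made in Mueller-Hinton broth in tubes, adjusted to […] with phosphate buffer, and inoculated with a standardized bacterial suspension. Tubes were incubated at 37 °C for 16–18 h. MIC was taken as the lowest concentration with no visible growth.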

Escherichia coli [3] = assay: Antibacterial activity against Escherichia coli ATTC 25922 after 16 to 18 hrs by serial plate dilution method; conditions: ATCC25922; procedure, shortened: as §1
Talaromyces marneffei [4] = assay: Antifungal activity against Penicillium marneffei at […] ug/ml after 3 to 4 days; conditions: read-out: IZ
Escherichia coli [5] = assay: microbe, parasite or virus in culture; conditions: ATCC25922, read-out: IZ
Klebsiella pneumoniae [6] = assay: microbe, parasite or virus in culture; conditions: read-out: IZ
Pseudomonas aeruginosa [7] = assay: Antibacterial activity against Pseudomonas aeruginosa ATTC 27853 after 16 to 18 hrs by serial plate dilution method; conditions: ATCC27853; procedure, shortened: as §1
[8] = test system: Trichophyton mentagrophytes; assay: Antifungal activity against Trichophyton mentagrophytes by serial plate dilution method
Aspergillus flavus [9] = assay: Antifungal activity against Aspergillus flavus NCIM 524 by serial plate dilution method
Procedure, shortened: (§2)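 Agar of peptone 1 g, D-glucose 4 g and agar 2 g per 100 mL water, pH 5.7, was lawned with a fungal spore suspension in normal saline. The excess was decanted and plates were dried at 37 °C for 1 h. Wells were punched and compounds in DMSO were added, with a DMSO control. Plates were run in triplicate at 37 °C for 3–4 days, and the inhibition zone diameter was measured.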

Staphylococcus aureus [10] = assay: Antibacterial activity against Staphylococcus aureus ATTC 25923 at […] ug/ml after 3 to 4 days; conditions: read-out: IZ
Aspergillus fumigatus [11] = assay: Antifungal activity against Aspergillus fumigatus NCIM 902 at […] ug/ml after 3 to 4 days; conditions: read-out: IZ
Aspergillus fumigatus [12] = assay: Antifungal activity against Aspergillus fumigatus NCIM 902 by serial plate dilution method
Talaromyces marneffei [13] = assay: Antifungal activity against Penicillium marneffei by serial plate dilution method; procedure, shortened: as §2
Klebsiella pneumoniae [14] = assay: Antibacterial activity against Klebsiella pneumoniae after 16 to 18 hrs by serial plate dilution method; procedure, shortened: as §1
Pseudomonas aeruginosa [15] = assay: microbe, parasite or virus in culture; conditions: ATCC27853, read-out: IZ
Aspergillus flavus [16] = assay: Antifungal activity against Aspergillus flavus NCIM 524 at […] ug/ml after 3 to 4 days; conditions: read-out: IZ
Talaromyces marneffei [17] = assay: Antifungal activity against Penicillium marneffei at 12 ug/ml after 3 to 4 days; conditions: read-out: IZ; procedure, shortened: as §2
Rattus norvegicus = assay: Antiinflammatory activity against carrageenan-induced paw oedema in albino rat at 50 mg/kg, po relative to control
Procedure, shortened: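 Albino rats of 180–250 g were fasted 18 h and placed in groups of six. Samples were suspended in 2% w/v acacia mucilage, and the vehicle group served as control. 30 min after dosing, carrageenan (1 mg mL⁻¹, 0.1 mL) was injected subcutaneously into the right hind paw. Paw volume was measured immediately and at 3 h, and % oedema inhibition was calculated versus vehicle controls.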

Aspergillus fumigatus [18] = assay: Antifungal activity against Aspergillus fumigatus NCIM 902 at 12 ug/ml after 3 to 4 days; conditions: read-out: IZ; procedure, shortened: as §2
Klebsiella pneumoniae [19] = assay: Antibacterial activity against Klebsiella pneumoniae at 12 ug/ml after 3 to 4 days; conditions: read-out: IZ
Procedure, shortened: (§3)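 Agar well diffusion. Plates were seeded with a bacterial suspension, the excess was decanted and plates were dried at 37 °C for 1 h. Wells were punched and compounds in DMSO were added, with DMSO wells as control. Plates were run in triplicate at 37 °C for 3–4 days and zones of inhibition were scored.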

Staphylococcus aureus [20] = assay: Antibacterial activity against Staphylococcus aureus ATTC 25923 at 12 ug/ml after 3 to 4 days; conditions: read-out: IZ; procedure, shortened: as §3
Aspergillus flavus [21] = assay: Antifungal activity against Aspergillus flavus NCIM 524 at 12 ug/ml after 3 to 4 days; conditions: read-out: IZ; procedure, shortened: as §2
Escherichia coli [22] = assay: Antibacterial activity against Escherichia coli ATTC 25922 at 12 ug/ml after 3 to 4 days; conditions: ATCC25922, read-out: IZ; procedure, shortened: as §3
[23] = test system: Trichophyton mentagrophytes; assay: Antifungal activity against Trichophyton mentagrophytes at 12 ug/ml after 3 to 4 days; conditions: read-out: IZ; procedure, shortened: as §2
Pseudomonas aeruginosa [24] = assay: Antibacterial activity against Pseudomonas aeruginosa ATTC 27853 at 12 ug/ml after 3 to 4 days; conditions: ATCC27853, read-out: IZ; procedure, shortened: as §3

MIC (Staphylococcus aureus [2]) [µg/mL]	MIC (Escherichia coli [3]) [µg/mL]	MIC (Pseudomonas aeruginosa [7]) [µg/mL]	MIC [8] [µg/mL]	MIC (Aspergillus flavus [9]) [µg/mL]	MIC (Aspergillus fumigatus [12]) [µg/mL]	MIC (Talaromyces marneffei [13]) [µg/mL]	MIC (Klebsiella pneumoniae [14]) [µg/mL]	Compound	zone of inhibition at 6.25 µg/mL [1] [mm]	zone of inhibition at 6.25 µg/mL (Talaromyces marneffei [4]) [mm]	zone of inhibition at 6.25 µg/mL (Escherichia coli [5]) [mm]	zone of inhibition at 6.25 µg/mL (Klebsiella pneumoniae [6]) [mm]	zone of inhibition at 6.25 µg/mL (Staphylococcus aureus [10]) [mm]	zone of inhibition at 6.25 µg/mL (Aspergillus fumigatus [11]) [mm]	zone of inhibition at 6.25 µg/mL (Pseudomonas aeruginosa [15]) [mm]	zone of inhibition at 6.25 µg/mL (Aspergillus flavus [16]) [mm]	inhibition in vivo at 50 mg/kg (Rattus norvegicus) [%]	further results
6.25 (≈ 13.9 µM)	6.25 (≈ 13.9 µM)	6.25 (≈ 13.9 µM)	6.25 (≈ 13.9 µM)	6.25 (≈ 13.9 µM)	6.25 (≈ 13.9 µM)	6.25 (≈ 13.9 µM)	6.25 (≈ 13.9 µM)	Clc1cc(Cl)cc(-c2nn3c(-c4cc(Cl)cc(Cl)c4Cl)nnc3s2)c1	16	16	16	16	16	16	16	16		
6.25 (≈ 16.4 µM)	6.25 (≈ 16.4 µM)	6.25 (≈ 16.4 µM)	6.25 (≈ 16.4 µM)	6.25 (≈ 16.4 µM)	12 (≈ 31.4 µM)	12 (≈ 31.4 µM)	12 (≈ 31.4 µM)	Clc1cc(Cl)c(Cl)c(-c2nnc3sc(-c4ccccc4)nn23)c1	16		16		16		16	16	16.1	zone of inhibition at 12 µg/mL (Talaromyces marneffei [17]): 11 mm; zone of inhibition at 12 µg/mL (Aspergillus fumigatus [18]): 11 mm; zone of inhibition at 12 µg/mL (Klebsiella pneumoniae [19]): 11 mm
12 (≈ 30.3 µM)	12 (≈ 30.3 µM)	6.25 (≈ 15.8 µM)	12 (≈ 30.3 µM)	12 (≈ 30.3 µM)	6.25 (≈ 15.8 µM)	12 (≈ 30.3 µM)	6.25 (≈ 15.8 µM)	Clc1cc(Cl)c(Cl)c(-c2nnc3n2N=C(c2ccccc2)CS3)c1				16		16	16			zone of inhibition at 12 µg/mL (Talaromyces marneffei [17]): 11 mm; zone of inhibition at 12 µg/mL (Staphylococcus aureus [20]): 11 mm; zone of inhibition at 12 µg/mL (Aspergillus flavus [21]): 11 mm; zone of inhibition at 12 µg/mL (Escherichia coli [22]): 11 mm; zone of inhibition at 12 µg/mL [23]: 11 mm
6.25 (≈ 15.2 µM)	6.25 (≈ 15.2 µM)	6.25 (≈ 15.2 µM)	12 (≈ 29.1 µM)	12 (≈ 29.1 µM)	6.25 (≈ 15.2 µM)	6.25 (≈ 15.2 µM)	6.25 (≈ 15.2 µM)	Clc1cc(Cl)c(Cl)c(-c2nnc3sc(COc4ccccc4)nn23)c1		16	16	16	16	16	16			zone of inhibition at 12 µg/mL (Aspergillus flavus [21]): 11 mm; zone of inhibition at 12 µg/mL [23]: 11 mm
6.25 (≈ 13.5 µM)	6.25 (≈ 13.5 µM)	6.25 (≈ 13.5 µM)	6.25 (≈ 13.5 µM)	6.25 (≈ 13.5 µM)	6.25 (≈ 13.5 µM)	6.25 (≈ 13.5 µM)	6.25 (≈ 13.5 µM)	Clc1cc(Cl)c(Cl)c(-c2nnc3sc(-c4ccncc4Br)nn23)c1	16	16	16	16	16	16	16	16	19.4	
12 (≈ 30.3 µM)	12 (≈ 30.3 µM)	6.25 (≈ 15.8 µM)	12 (≈ 30.3 µM)	12 (≈ 30.3 µM)	6.25 (≈ 15.8 µM)	6.25 (≈ 15.8 µM)	6.25 (≈ 15.8 µM)	Cc1ccc(-c2nn3c(-c4cc(Cl)cc(Cl)c4Cl)nnc3s2)cc1		16		16		16	16		22.6	zone of inhibition at 12 µg/mL (Staphylococcus aureus [20]): 11 mm; zone of inhibition at 12 µg/mL (Aspergillus flavus [21]): 11 mm; zone of inhibition at 12 µg/mL (Escherichia coli [22]): 11 mm; zone of inhibition at 12 µg/mL [23]: 11 mm
6.25 (≈ 15.3 µM)	6.25 (≈ 15.3 µM)	12 (≈ 29.3 µM)	6.25 (≈ 15.3 µM)	6.25 (≈ 15.3 µM)	6.25 (≈ 15.3 µM)	6.25 (≈ 15.3 µM)	12 (≈ 29.3 µM)	Cc1ccc(C2=Nn3c(nnc3-c3cc(Cl)cc(Cl)c3Cl)SC2)cc1	16	16	16		16	16		16	19.4	zone of inhibition at 12 µg/mL (Pseudomonas aeruginosa [24]): 11 mm; zone of inhibition at 12 µg/mL (Klebsiella pneumoniae [19]): 11 mm
6.25 (≈ 14.4 µM)	6.25 (≈ 14.4 µM)	12 (≈ 27.7 µM)	6.25 (≈ 14.4 µM)	6.25 (≈ 14.4 µM)	6.25 (≈ 14.4 µM)	6.25 (≈ 14.4 µM)	6.25 (≈ 14.4 µM)	Clc1cc(Cl)c(Cl)c(-c2nnc3sc(-c4cccc5ncccc45)nn23)c1	16	16	16	16	16	16		16	9.67	zone of inhibition at 12 µg/mL (Pseudomonas aeruginosa [24]): 11 mm
6.25 (≈ 14.1 µM)	6.25 (≈ 14.1 µM)	6.25 (≈ 14.1 µM)	6.25 (≈ 14.1 µM)	6.25 (≈ 14.1 µM)	6.25 (≈ 14.1 µM)	6.25 (≈ 14.1 µM)	6.25 (≈ 14.1 µM)	CSc1ccc(C2=Nn3c(nnc3-c3cc(Cl)cc(Cl)c3Cl)SC2)cc1	16	16	16	16	16	16	16	16	9.67	
6.25 (≈ 16.3 µM)	6.25 (≈ 16.3 µM)	6.25 (≈ 16.3 µM)	6.25 (≈ 16.3 µM)	6.25 (≈ 16.3 µM)	6.25 (≈ 16.3 µM)	6.25 (≈ 16.3 µM)	6.25 (≈ 16.3 µM)	Clc1cc(Cl)c(Cl)c(-c2nnc3sc(-c4ccncc4)nn23)c1	16	16	16	16	16	16	16	16	11.3	
6.25 (≈ 13.7 µM)	6.25 (≈ 13.7 µM)	6.25 (≈ 13.7 µM)	6.25 (≈ 13.7 µM)	6.25 (≈ 13.7 µM)	6.25 (≈ 13.7 µM)	6.25 (≈ 13.7 µM)	6.25 (≈ 13.7 µM)	NC(=O)c1cc(C2=Nn3c(nnc3-c3cc(Cl)cc(Cl)c3Cl)SC2)ccc1O	16	16	16	16	16	16	16	16		
6.25 (≈ 14.7 µM)	6.25 (≈ 14.7 µM)	6.25 (≈ 14.7 µM)	6.25 (≈ 14.7 µM)	6.25 (≈ 14.7 µM)	6.25 (≈ 14.7 µM)	6.25 (≈ 14.7 µM)	6.25 (≈ 14.7 µM)	COc1ccc(C2=Nn3c(nnc3-c3cc(Cl)cc(Cl)c3Cl)SC2)cc1	16	16	16	16	16	16	16	16	19.4	
6.25 (≈ 14.5 µM)	6.25 (≈ 14.5 µM)	6.25 (≈ 14.5 µM)	6.25 (≈ 14.5 µM)	6.25 (≈ 14.5 µM)	6.25 (≈ 14.5 µM)	6.25 (≈ 14.5 µM)	6.25 (≈ 14.5 µM)	Clc1ccc(C2=Nn3c(nnc3-c3cc(Cl)cc(Cl)c3Cl)SC2)cc1	16	16	16	16	16	16	16	16	30.6	
